The values that follow come from ChEMBL document CHEMBL1129249, “Synthesis and activity of a novel series of 3-biarylquinuclidine squalene synthase inhibitors” (J Med Chem, 1996).

Bounds are passed on as bounds.

One assay relates to Rattus norvegicus. The assay can be described thus: Inhibition of cholesterol biosynthesis from mevolanate after oral dosing to rat. In kind it is functional. The method, boiled down: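 Rats were dosed orally, and cholesterol synthesis from mevalonate was then measured. ED50 (mg/kg) was derived from dose–response data and reported with 95% confidence limits.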
For `OC1(c2ccc(-c3ccncc3)cc2)CN2CCC1CC2` (stereo unspecified), the median effective dose (ED50) (usually the dose at which the effect has come halfway, by size or by number of responders) stood at 2.7 mg/kg.

The target in the next assay is T1, Squalene synthase (Rattus norvegicus, UniProt Q02769).
T1 sequence (Q02769 whole entry): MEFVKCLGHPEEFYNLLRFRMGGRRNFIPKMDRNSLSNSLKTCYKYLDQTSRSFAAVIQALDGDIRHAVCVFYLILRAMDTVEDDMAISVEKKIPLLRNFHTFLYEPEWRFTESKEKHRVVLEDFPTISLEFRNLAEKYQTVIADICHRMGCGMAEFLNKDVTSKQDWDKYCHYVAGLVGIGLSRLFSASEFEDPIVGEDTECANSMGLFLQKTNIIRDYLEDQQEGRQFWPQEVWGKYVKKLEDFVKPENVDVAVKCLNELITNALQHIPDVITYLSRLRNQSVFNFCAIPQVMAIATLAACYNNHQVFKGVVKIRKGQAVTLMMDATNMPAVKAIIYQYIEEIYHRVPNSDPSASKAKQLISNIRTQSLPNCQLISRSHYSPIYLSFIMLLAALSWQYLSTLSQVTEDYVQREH
The assay can be described thus: In vitro inhibition against rat microsomal squalene synthase (SS). Summed up: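 Squalene synthase came from rat microsomes. Inhibition was tested in phosphate buffer. IC50 values are from duplicate determinations (n = 2).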
Regarding `OC1(c2ccc(-c3cnc4ccccc4c3)cc2)CN2CCC1CC2` (stereo unspecified), 200 nM corresponded to half-maximal inhibition (IC50).
Take `O=C(NC1CN2CCC1CC2)c1ccc(-c2ccccc2)cc1` (stereo unspecified): the IC50 (in general, the concentration needed to halve the response being measured) amounted to 1200 nM.
As to `c1ccc(-c2ccc(CCC3CN4CCC3CC4)cc2)cc1` (stereo unspecified), the IC50 was 5 nM.
As to `OC1(CSc2ccc(-c3ccccc3)cc2)CN2CCC1CC2` (stereo unspecified), the half-maximal inhibitory concentration (IC50) is 8 nM.
`OC1(c2ccc(-c3cccnc3)cc2)CN2CCC1CC2` (stereo unspecified) yielded an IC50 of 270 nM.
The molecule `OC1(c2ccccc2)CN2CCC1CC2` (stereo unspecified) had an IC50 of over 2500 nM.
In turn, `OC1(c2cnc(-c3ccccc3)s2)CN2CCC1CC2` (stereo unspecified) had an IC50 of 60 nM.
With `OC1(c2ccc(-c3cccs3)cc2)CN2CCC1CC2` (stereo unspecified), 40 nM corresponded to half-maximal inhibition (IC50).
`OC(c1ccc(-c2ccccc2)cc1)C1CN2CCC1CC2` (stereo in doubt; 32) yielded an IC50 of 2500 nM.
The molecule `COC1(c2ccc(-c3ccccc3)cc2)CN2CCC1CC2` (stereo unspecified) showed an IC50 of over 2500 nM.
The molecule `Oc1ccc(-c2ccc(C3(O)CN4CCC3CC4)cc2)cc1` (stereo unspecified) came in with a half-maximal inhibitory concentration (IC50) of 132 nM. This counts as sub-micromolar.
Consider `OC1(CCc2ccc(-c3ccccc3)cc2)CN2CCC1CC2` (stereo unspecified), for which inhibition was half-maximal at 7 nM (IC50). This IC50 lies about 19-fold lower than the previous one.
The molecule `OC1(c2ccc(-c3ccccc3)cc2)CN2CCC1CC2` (stereo in doubt; 2a(+)) registered a concentration for half-maximal inhibition (IC50) of 7 nM.
On the same count and under the same terms, to `C(=C\C1CN2CCC1CC2)/c1ccc(-c2ccccc2)cc1` (stereo unspecified) belongs 4 nM.
In turn, `OC1(c2ccc(-c3ccc(F)cc3)cc2)CN2CCC1CC2` (stereo unspecified) came in with an IC50 of 18 nM.
With `OC1(c2ccc(-c3ccccc3)cc2)CN2CCC1CC2` (stereo in doubt; 2), the midpoint of inhibition, the IC50, lay at 16 nM.
In turn, `OC1(c2ccc(-c3ncccn3)cc2)CN2CCC1CC2` (stereo unspecified) registered an IC50 of 30 nM.
Take `OC1(c2ccc(-c3nccs3)cc2)CN2CCC1CC2` (stereo unspecified): the midpoint of inhibition, the IC50, lay at 30 nM.
`OC1(c2ccc(C3CCCCC3)cc2)CN2CCC1CC2` (stereo unspecified): half-maximal inhibition (IC50) was put at 190 nM.
`c1ccc(-c2ccc(CC3CN4CCC3CC4)cc2)cc1` (stereo unspecified) gave an IC50 of 27 nM.
As to `O=S(=O)(c1ccc(-c2ccccc2)cc1)C1CN2CCC1CC2` (stereo unspecified), the IC50 was over 2500 nM.
In turn, `[O-][S+](CC1(O)CN2CCC1CC2)c1ccc(-c2ccccc2)cc1` (stereo unspecified) registered a 50% inhibitory concentration (IC50) of over 2500 nM.
As for `OC1(COc2ccc(-c3ccccc3)cc2)CN2CCC1CC2` (stereo unspecified), the midpoint of inhibition, the IC50, lay at 13 nM.
As to `OC1(c2cccc(-c3ccccc3)c2)CN2CCC1CC2` (stereo unspecified), it took 60 nM to reach half-maximal inhibition (IC50).
`O=S(=O)(NC1CN2CCC1CC2)c1ccc(-c2ccccc2)cc1` (stereo unspecified): the IC50 is over 2500 nM.
Regarding `OC(c1ccc(-c2ccccc2)cc1)C1CN2CCC1CC2` (stereo in doubt; 33), the IC50 was 2500 nM.
`OC1(c2ccc(-c3ccncc3)cc2)CN2CCC1CC2` (stereo unspecified): the IC50 worked out at 161 nM. Compared with the last molecule, the IC50 is about 16-fold lower.
The same measure, in the same setting: to `OC1(c2ccc(-c3ccccn3)cc2)CN2CCC1CC2` (stereo unspecified) belongs 240 nM; to `CC(C)=CCC/C(C)=C/CC/C(C)=C/COC1CN2CCC1CC2` (stereo unspecified), 70 nM.
`OC1(C#Cc2ccc(-c3ccccc3)cc2)CN2CCC1CC2` (stereo unspecified): the IC50 is 3 nM.
Molecule `OC1(c2ccc(-c3nc4ccccc4s3)cc2)CN2CCC1CC2` (stereo unspecified) showed a half-inhibitory concentration (IC50) of 6 nM.
Regarding `C(=C/C1CN2CCC1CC2)/c1ccc(-c2ccccc2)cc1` (stereo unspecified), the half-maximal inhibitory concentration (IC50) is 580 nM.
The molecule `c1ccc(-c2ccc(C3CN4CCC3CC4)cc2)cc1` (stereo unspecified) gave an IC50 of 11 nM.
In turn, `C1=C(c2ccc(-c3ccccc3)cc2)C2CCN1CC2` came in with an IC50 of 18 nM. This IC50 is about 1.6-fold higher than that of the molecule before.
In turn, `OC1(c2ccc(C3OCCCO3)cc2)CN2CCC1CC2` (stereo unspecified) registered an IC50 of over 2500 nM.
The molecule `OC1(c2ccc(-c3cccs3)s2)CN2CCC1CC2` (stereo unspecified) yielded an IC50 of over 2500 nM.
`OC1(c2ccc(-c3ccccc3)cc2)CN2CCC1CC2` (stereo in doubt; 2a(-)) returned an IC50 of 121 nM.
Turning to `O=S(=O)(CC1(O)CN2CCC1CC2)c1ccc(-c2ccccc2)cc1` (stereo unspecified), the IC50 is over 2500 nM.
On to `CC(C)=CCC/C(C)=C/CC/C(C)=C/COCC1(O)CN2CCC1CC2` (stereo unspecified), for which half-maximal inhibition (IC50) was put at 60 nM.
In the case of `OC1(c2ccc(-c3ccc(-c4ccccc4)cc3)cc2)CN2CCC1CC2` (stereo unspecified), the IC50 turned out to be 370 nM. Against the preceding molecule, the IC50 is about 6.2-fold higher.
